pIC50, pKd: −log10 of the molar value. Active and inactive are the calls of the source. The calls are words filed in the database; no cut-off is given here.
Columns and labels:
[1] = target: T1, Histone acetyltransferase KAT8 (Homo sapiens, UniProt Q9H7Z6); experiment: Inhibition of human His-tagged MOF using histone H4 substrate by radioactive acetylation assay
T1 sequence (Q9H7Z6 whole entry): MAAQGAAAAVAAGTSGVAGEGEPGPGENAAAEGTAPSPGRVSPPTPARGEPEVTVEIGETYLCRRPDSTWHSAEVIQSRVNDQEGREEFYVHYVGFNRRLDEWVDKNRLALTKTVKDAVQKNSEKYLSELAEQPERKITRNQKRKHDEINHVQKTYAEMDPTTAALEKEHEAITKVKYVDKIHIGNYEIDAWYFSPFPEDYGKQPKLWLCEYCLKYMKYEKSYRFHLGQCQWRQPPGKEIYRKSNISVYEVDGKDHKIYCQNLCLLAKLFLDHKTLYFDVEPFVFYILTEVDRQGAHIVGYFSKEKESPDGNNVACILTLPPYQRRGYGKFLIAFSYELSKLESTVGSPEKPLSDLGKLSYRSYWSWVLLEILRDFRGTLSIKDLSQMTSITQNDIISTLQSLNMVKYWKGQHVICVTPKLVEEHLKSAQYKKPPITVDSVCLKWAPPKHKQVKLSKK
Outline: (§1)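 His6-tagged hMOF catalytic domain (173-458) from E. coli, preincubated with compound for 15 min at room temperature in modified Tris buffer pH 7.5, then given biotinylated H4-derived peptide and [3H]acetyl-CoA. Reaction ran 240 min at room temperature, was captured on a streptavidin Flashplate, washed and scintillation-counted. Percent inhibition computed; IC50 from a nonlinear dose-response fit.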

[2] = target: T2, Histone acetyltransferase KAT8 (Homo sapiens) (UniProt Q9H7Z6); experiment: (§2) Binding affinity to human His-tagged MOF by SPR analysis
T2 sequence (whole entry): T1 sequence (Q9H7Z6 whole entry)
Outline: (§3)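 hMOF catalytic domain (173-458), N-terminal His6, expressed in E. coli BL21(DE3), amine-coupled to a CM5 chip in 10 mM sodium acetate pH 4.0; SPR at 25 °C in HBS (20 mM HEPES pH 7.4, 200 mM NaCl, 0.5% DMSO). Analyte 5–100 μM injected 120 s at 30 μL/min, then 300 s dissociation; Kd from a steady-state fit.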

[3] = target: T1, Histone acetyltransferase KAT8; experiment: as §2; outline: as §3
[4] = target: T2, Histone acetyltransferase KAT8 (Homo sapiens); experiment: Inhibition of human His-tagged MOF at 50 uM using histone H4 substrate by radioactive acetylation assay relative to control; outline: as §1
[5] = target: T2, Histone acetyltransferase KAT8 (Homo sapiens); experiment: Inhibition of human His-tagged MOF at 100 uM using histone H4 substrate by radioactive acetylation assay relative to control; outline: as §1
[6] = target: T1, Histone acetyltransferase KAT8; experiment: Inhibition of human His-tagged MOF preincubated for 10 mins followed by biotin-labeled H4K16 substrate addition measured after 30 mins in presence of acetyl-CoA by alphascreen assay
[7] = target: T2, Histone acetyltransferase KAT8 (Homo sapiens); experiment: Inhibition of human His-tagged MOF using constant concentration histone H4 substrate and varying levels of acetyl-CoA by radioactive acetylation assay
[8] = target: T2, Histone acetyltransferase KAT8 (Homo sapiens); experiment: Inhibition of human His-tagged MOF using constant concentration acetyl-CoA and varying levels of histone H4 substrate by radioactive acetylation assay
[9] = target: Histone deacetylase 1 (Homo sapiens, UniProt Q13547); experiment: Inhibition of HDAC1 (unknown origin)
[10] = target: DNA (cytosine-5)-methyltransferase 1 (Homo sapiens, UniProt P26358); experiment: Inhibition of DNMT1 (unknown origin)
[11] = target: Protein arginine N-methyltransferase 1 (Homo sapiens, UniProt Q99873); experiment: Inhibition of PRMT1 (unknown origin)
[12] = species on record: Homo sapiens; experiment: Selectivity ratio of IC50 for HDAC1 (unknown origin) to IC50 for human His-tagged MOF by alphascreen assay
[13] = species on record: Homo sapiens; experiment: Selectivity ratio of IC50 for DNMT1 (unknown origin) to IC50 for human His-tagged MOF by alphascreen assay
[14] = species on record: Homo sapiens; experiment: Selectivity ratio of IC50 for PRMT1 (unknown origin) to IC50 for human His-tagged MOF by alphascreen assay
[15] = test system: HCT-116; experiment: Inhibition of colony formation in human HCT116 cells after 14 days by crystal violet staining based assay; type: functional, cell-based
[16] = target: T2, Histone acetyltransferase KAT8 (Homo sapiens); experiment: Inhibition of MOF in human HCT116 cells assessed as decrease in H4K16 acetylation level after 24 hrs by Western blot analysis; type: cell-based
Outline: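 HCT116 cells treated for 24 h. Lysates run on 4–16% SDS-PAGE, transferred to nitrocellulose, blocked in 5% milk/PBST, primary antibody overnight at 4 °C, HRP donkey anti-rabbit secondary at 1:10000 for 1 h; H4K16 acetylation level read.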

[17] = test system: HCT-116; experiment: Upregulation of IFI16 mRNA level in human HCT116 cells at 50 to 100 uM after 3 days by quantitative real-time PCR analysis
[18] = target: T2, Histone acetyltransferase KAT8 (Homo sapiens); experiment: Inhibition of MOF in human HCT116 cells assessed as decrease in SKP2 mRNA level after 3 days by quantitative real-time PCR analysis
[19] = target: T2, Histone acetyltransferase KAT8 (Homo sapiens); experiment: Inhibition of MOF in human HCT116 cells assessed as decrease in UCP2 mRNA level after 3 days by quantitative real-time PCR analysis
[20] = target: Histone acetyltransferase KAT2A (Homo sapiens, UniProt Q92830); experiment: Inhibition of recombinant human GST-tagged Gcn5 using H3 as substrate in presence of [3H]-acetyl-CoA by phosphor image analysis
[21] = test system: HCT-116; experiment: Inhibition of colony formation in human HCT116 cells at 100 uM after 14 days by crystal violet staining based assay; type: functional, cell-based

Sequence of Histone acetyltransferase KAT2A (Q92830 whole entry): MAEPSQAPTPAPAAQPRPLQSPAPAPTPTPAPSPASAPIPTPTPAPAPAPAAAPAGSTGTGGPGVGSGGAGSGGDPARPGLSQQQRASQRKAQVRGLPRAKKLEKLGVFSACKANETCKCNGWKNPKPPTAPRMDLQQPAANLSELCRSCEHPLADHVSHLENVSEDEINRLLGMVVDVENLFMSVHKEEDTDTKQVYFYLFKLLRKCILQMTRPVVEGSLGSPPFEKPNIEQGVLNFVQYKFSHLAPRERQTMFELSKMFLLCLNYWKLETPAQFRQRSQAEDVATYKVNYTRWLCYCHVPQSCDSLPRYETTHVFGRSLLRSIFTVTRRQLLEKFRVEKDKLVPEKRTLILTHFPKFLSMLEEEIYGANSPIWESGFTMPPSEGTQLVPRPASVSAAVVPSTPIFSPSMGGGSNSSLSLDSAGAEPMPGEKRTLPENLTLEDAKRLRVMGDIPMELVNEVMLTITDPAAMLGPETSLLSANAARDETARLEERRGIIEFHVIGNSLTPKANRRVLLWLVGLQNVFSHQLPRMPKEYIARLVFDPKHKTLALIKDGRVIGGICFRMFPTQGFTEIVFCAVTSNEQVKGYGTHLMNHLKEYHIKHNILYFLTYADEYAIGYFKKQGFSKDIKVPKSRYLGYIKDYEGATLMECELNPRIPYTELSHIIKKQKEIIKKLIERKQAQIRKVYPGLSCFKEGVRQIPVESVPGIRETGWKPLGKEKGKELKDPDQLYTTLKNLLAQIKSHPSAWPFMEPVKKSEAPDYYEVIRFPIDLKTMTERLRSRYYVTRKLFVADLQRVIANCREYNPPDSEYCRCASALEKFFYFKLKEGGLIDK
Sequence of Protein arginine N-methyltransferase 1 (Q99873 whole entry): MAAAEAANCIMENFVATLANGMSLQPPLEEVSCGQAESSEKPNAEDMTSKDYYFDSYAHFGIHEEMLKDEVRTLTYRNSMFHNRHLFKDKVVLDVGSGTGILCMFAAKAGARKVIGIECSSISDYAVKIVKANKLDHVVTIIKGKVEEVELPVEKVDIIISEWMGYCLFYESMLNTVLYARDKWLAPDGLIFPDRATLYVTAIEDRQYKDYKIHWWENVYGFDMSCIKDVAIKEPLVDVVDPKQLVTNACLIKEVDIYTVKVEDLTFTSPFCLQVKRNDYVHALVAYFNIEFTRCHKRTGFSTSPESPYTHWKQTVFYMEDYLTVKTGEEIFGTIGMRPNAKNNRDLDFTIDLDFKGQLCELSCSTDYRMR
Sequence of Histone deacetylase 1 (Q13547 whole entry): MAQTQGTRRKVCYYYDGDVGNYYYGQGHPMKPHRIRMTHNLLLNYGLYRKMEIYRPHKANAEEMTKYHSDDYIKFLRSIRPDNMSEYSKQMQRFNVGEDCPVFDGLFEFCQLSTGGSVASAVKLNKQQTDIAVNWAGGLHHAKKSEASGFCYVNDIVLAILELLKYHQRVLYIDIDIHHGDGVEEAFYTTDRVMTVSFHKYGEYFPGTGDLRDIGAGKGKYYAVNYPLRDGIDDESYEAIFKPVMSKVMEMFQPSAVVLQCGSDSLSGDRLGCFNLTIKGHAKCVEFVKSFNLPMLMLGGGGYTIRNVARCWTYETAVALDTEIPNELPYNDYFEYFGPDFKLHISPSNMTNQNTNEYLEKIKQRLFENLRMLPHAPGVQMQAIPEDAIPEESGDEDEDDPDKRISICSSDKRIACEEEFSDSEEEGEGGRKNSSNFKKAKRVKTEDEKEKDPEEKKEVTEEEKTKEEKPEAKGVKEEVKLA
Sequence of DNA (cytosine-5)-methyltransferase 1 (P26358 whole entry): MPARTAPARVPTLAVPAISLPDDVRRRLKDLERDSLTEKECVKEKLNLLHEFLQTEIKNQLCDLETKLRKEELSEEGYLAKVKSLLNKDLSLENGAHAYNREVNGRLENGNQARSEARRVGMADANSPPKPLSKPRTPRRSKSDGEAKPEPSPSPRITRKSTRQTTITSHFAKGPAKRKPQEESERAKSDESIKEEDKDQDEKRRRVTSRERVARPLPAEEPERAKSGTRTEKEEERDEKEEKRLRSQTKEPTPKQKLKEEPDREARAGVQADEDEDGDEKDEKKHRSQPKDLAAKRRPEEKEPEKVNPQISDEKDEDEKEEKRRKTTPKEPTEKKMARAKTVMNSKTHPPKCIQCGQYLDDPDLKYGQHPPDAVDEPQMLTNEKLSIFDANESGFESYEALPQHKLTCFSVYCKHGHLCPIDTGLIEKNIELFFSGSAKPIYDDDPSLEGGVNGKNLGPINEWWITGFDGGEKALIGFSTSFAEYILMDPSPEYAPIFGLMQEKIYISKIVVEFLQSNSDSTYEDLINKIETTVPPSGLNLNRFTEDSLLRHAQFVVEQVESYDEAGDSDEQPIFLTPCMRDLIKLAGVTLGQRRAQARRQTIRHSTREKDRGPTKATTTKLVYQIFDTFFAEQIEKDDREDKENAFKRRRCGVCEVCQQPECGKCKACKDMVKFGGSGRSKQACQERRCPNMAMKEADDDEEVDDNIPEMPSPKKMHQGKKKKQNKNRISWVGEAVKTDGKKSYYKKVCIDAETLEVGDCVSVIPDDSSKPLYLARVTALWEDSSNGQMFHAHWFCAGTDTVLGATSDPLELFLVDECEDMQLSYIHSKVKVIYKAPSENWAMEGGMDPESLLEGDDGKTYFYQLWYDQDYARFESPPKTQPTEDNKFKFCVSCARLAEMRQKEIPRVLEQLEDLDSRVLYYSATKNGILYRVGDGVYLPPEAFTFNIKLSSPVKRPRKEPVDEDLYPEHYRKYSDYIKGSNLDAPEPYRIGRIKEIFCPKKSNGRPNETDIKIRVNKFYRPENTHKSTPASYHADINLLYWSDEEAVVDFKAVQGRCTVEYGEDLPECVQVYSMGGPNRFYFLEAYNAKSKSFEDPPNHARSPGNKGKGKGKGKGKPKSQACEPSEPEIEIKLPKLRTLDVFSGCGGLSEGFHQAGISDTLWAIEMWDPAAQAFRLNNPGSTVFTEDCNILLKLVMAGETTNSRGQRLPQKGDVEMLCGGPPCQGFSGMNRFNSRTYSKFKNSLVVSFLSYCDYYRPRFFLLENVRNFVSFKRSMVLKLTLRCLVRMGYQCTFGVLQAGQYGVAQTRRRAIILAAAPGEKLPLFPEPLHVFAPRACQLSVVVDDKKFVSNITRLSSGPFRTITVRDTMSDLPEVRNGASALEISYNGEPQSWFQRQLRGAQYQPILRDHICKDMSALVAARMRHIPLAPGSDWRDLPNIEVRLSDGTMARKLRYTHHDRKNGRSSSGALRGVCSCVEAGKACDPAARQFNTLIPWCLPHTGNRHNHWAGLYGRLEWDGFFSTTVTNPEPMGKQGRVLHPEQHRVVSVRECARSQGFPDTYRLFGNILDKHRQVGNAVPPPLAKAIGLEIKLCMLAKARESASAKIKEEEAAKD

SMILES | inhibition [4] [%] | inhibition [5] [%] | pIC50 [6] | further results
CCN(CC)S(=O)(=O)c1ccc(/C=C/c2nc3cc(F)ccc3s2)cc1 | 53 | 84 | – | pIC50 [1]: 4.40; Activity [2]: Dose-dependent effect; pKd [3]: 4.72
Cc1ccc(C2C(C(=O)c3cc4ccccc4o3)=C(O)C(=O)N2Cc2ccco2)cc1 (configuration not stated) | – | – | 4.54 | –
CCN(CC)S(=O)(=O)c1ccc(/C=C/c2nc3ccccc3s2)cc1 | 93 | 100 | – | pIC50 [1]: 5.22; inhibition [7]: Active; inhibition [8]: inactive; pIC50 [9]: < 4.00; pIC50 [10]: < 4.00; pIC50 [11]: < 4.00; Ratio IC50 [12]: > 11; Ratio IC50 [13]: > 11; Ratio IC50 [14]: > 11; inhibition [15]: Dose-dependent effect; inhibition [16]: Dose-dependent effect; Activity [17]: Active; inhibition [18]: Dose-dependent effect; inhibition [19]: Dose-dependent effect
CCN(CC)S(=O)(=O)c1ccc(/C=C/c2nc3cc(Cl)ccc3s2)cc1 | 64 | 89 | – | pIC50 [1]: 4.52
CCN(CC)S(=O)(=O)c1ccc(/C=C/c2nc3ccccc3s2)cc1F | 16 | 18 | – | –
O=C(CCCCCCC(=O)Nc1ccccc1)NO | – | – | – | inhibition [16]: Dose-dependent effect
CCN(CC)S(=O)(=O)c1ccc(/C=C/c2nc3ccc(F)cc3s2)cc1 | – | – | 4.40 to 5.18 | –
CCN(CC)S(=O)(=O)c1ccc(/C=C/c2nc3cc(Br)ccc3s2)cc1 | 57 | 82 | – | pIC50 [1]: 4.52
C=C1C(=O)O[C@H](CCC)[C@H]1C(=O)O | – | – | – | pIC50 [20]: 4.00
CCN(CC)S(=O)(=O)c1ccc(/C=C/c2nc3cc(OC)ccc3s2)cc1 | 14 | 13 | – | –
CCN(CC)S(=O)(=O)c1ccc(/C=C/c2nc3ccccc3s2)cc1Cl | 7 | 12 | – | –
COc1ccc(CNS(=O)(=O)c2ccc(/C=C/c3nc4ccccc4s3)cc2)cc1 | 0 | 28 | – | –
Oc1cc(O)c2sc3nc(-c4cccs4)cc(-c4cccs4)c3c2n1 | – | – | 4.64 | –
O=C(Cc1cccc2ccccc12)Nc1ccc2nc(SCC(=O)N3CCCC3)sc2c1 | – | – | 4.85 | –
O=S(=O)(Nc1ccccc1)c1ccc(/C=C/c2nc3ccccc3s2)cc1 | 13 | 25 | – | –
CCc1nnc(NC(=O)CCSCCC(=O)Nc2nnc(CC)s2)s1 | – | – | 4.74 | –
CC1CCc2c(sc3nnn(CC(=O)Nc4cccc5ccccc45)c(=O)c23)C1 (configuration not stated) | – | – | 4.60 | –
Cc1ccc(-c2cc(C(=O)O)c3cc4c(C(=O)O)cc(-c5ccc(C)o5)nc4cc3n2)o1 | – | – | 4.77 | –
CCN(CC)S(=O)(=O)c1ccc(/C=C/c2nc3cc(C)c(C)cc3s2)cc1 | 95 | 96 | – | pIC50 [1]: 5.11
O=S(=O)(NCc1ccccc1)c1ccc(/C=C/c2nc3ccccc3s2)cc1 | 1 | 11 | – | –
CN(C)S(=O)(=O)c1ccc(/C=C/c2nc3ccccc3s2)cc1 | 9 | 14 | – | –
CCN(CC)S(=O)(=O)c1ccc(/C=C/c2nc3cc(C)ccc3s2)cc1 | 0 | 14 | – | –
CCN(CC)S(=O)(=O)c1ccc(/C=C/c2nc3ccc(Br)cc3s2)cc1 | 5 | 21 | – | –
CCCCCCCc1ccc(CCc2cccc(O)c2C(=O)O)cc1 | 100 | 100 | 4.57 | pIC50 [1]: 4.82; inhibition [21]: Active
N#Cc1c(-c2ccccc2)cc(-c2cccs2)nc1SCC(=O)NCC(=O)O | – | – | 4.13 | –
CCN(CC)S(=O)(=O)c1ccc(/C=C/c2nc3ccccc3s2)cc1C | 28 | 30 | – | –
Cc1ccc(CNS(=O)(=O)c2ccc(/C=C/c3nc4ccccc4s3)cc2)cc1 | 17 | 33 | – | –
